The values below come from ChEMBL document CHEMBL1143334, “Peri-substituted hexahydro-indolones as novel, potent and selective human EP3 receptor antagonists” (Bioorg Med Chem Lett, 2009).

A short description of data set [1]: Metabolic stability in rat liver microsomes after 30 mins. Format: ADME, Microsome. The note with it: read-out: Stability. The gist of the method:
(§1)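 Compound was incubated 30 min with liver microsomes from each species. Percent parent remaining was measured by LC/MS/MS.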
Background: Microsomes from liver hold many membrane-bound enzymes, among them those of drug oxidation.

Data set [2] can be described thus: Metabolic stability in human liver microsomes after 30 mins. Format: ADME, Microsome. The note with it: read-out: Stability. The gist of the method: as §1
Data set [3] deals with T1, Prostaglandin E2 receptor EP3 subtype (Homo sapiens, UniProt P43115).
T1 sequence (P43115 whole entry): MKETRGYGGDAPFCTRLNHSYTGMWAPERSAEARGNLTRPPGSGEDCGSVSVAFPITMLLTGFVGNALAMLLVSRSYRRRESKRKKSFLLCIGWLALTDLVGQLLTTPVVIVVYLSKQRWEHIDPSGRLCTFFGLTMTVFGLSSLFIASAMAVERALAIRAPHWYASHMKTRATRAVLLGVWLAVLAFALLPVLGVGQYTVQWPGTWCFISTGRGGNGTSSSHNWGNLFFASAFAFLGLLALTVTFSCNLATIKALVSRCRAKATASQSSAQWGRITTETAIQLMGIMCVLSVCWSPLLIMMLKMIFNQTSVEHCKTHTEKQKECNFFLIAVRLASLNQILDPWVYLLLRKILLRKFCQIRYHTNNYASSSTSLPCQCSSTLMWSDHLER
Kind of data set: Displacement of [3H]PGE2 from human EP3 receptor. The method in brief: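 Displacement of [3H]-PGE2 from human EP3 receptor membrane preparations was run in buffer. IC50 values come from at least three experiments each.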
In general terms: In a radioligand displacement assay an active substance lowers the binding of a labelled ligand.

Data set [4] concerns the target T2, Prostaglandin E2 receptor EP3 subtype (Homo sapiens) (UniProt P43115).
T2 sequence (whole entry): T1 sequence (P43115 whole entry)
Kind of data set: Ratio of IC50 for human EP3 receptor in presence of 10% human serum to IC50 for human EP3 receptor in buffer. The method in brief:
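Displacement of [3H]-PGE2 from human EP3 membrane preparations was run both with 10% human serum and in buffer alone. Fold-shift is IC50 with serum divided by IC50 in buffer.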

Data set [5] concerns the target T1, Prostaglandin E2 receptor EP3 subtype. Kind of data set: Antagonist activity at human EP3 receptor expressed in CHO-K1 cells assessed as reversal of inhibition of forskolin-induced cAMP production. Format: functional, cell-based. The method in brief:
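CHO-K1 cells stably expressing human EP3 were exposed to increasing test compound concentrations for 10 min at 37 °C, with 5 μM forskolin plus 5 nM PGE2 present. Read-out was the block of PGE2's inhibition of the forskolin-induced cAMP rise, giving IC50.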
Background: cAMP levels reflect the balance of adenylyl cyclase and phosphodiesterase activity.

The species entered for data set [6] is Homo sapiens. Description: Selectivity of human EP1 receptor over human EP3 receptor.
Data set [7] has as its target Prostaglandin E2 receptor EP2 subtype (Homo sapiens, UniProt P43116). Description: Binding affinity to human EP2 receptor at 20 uM by radioligand binding assay.
The target in data set [8] is Prostaglandin F2-alpha receptor (Homo sapiens, UniProt P43088). Description: Binding affinity to human FP receptor by radioligand binding assay.
The species named for data set [9] is Homo sapiens. Kind of data set: Selectivity of human EP4 receptor over human EP3 receptor.
The target in data set [10] is Prostaglandin E2 receptor EP4 subtype (Homo sapiens, UniProt P35408). Kind of data set: Binding affinity to human EP4 receptor at 20 uM by radioligand binding assay.
For data set [11], the species on record is Homo sapiens. Description: Selectivity of human EP2 receptor over human EP3 receptor.
Data set [12] has as its target T3, Prostaglandin E2 receptor EP1 subtype (Homo sapiens) (UniProt P34995).
T3 sequence (whole entry): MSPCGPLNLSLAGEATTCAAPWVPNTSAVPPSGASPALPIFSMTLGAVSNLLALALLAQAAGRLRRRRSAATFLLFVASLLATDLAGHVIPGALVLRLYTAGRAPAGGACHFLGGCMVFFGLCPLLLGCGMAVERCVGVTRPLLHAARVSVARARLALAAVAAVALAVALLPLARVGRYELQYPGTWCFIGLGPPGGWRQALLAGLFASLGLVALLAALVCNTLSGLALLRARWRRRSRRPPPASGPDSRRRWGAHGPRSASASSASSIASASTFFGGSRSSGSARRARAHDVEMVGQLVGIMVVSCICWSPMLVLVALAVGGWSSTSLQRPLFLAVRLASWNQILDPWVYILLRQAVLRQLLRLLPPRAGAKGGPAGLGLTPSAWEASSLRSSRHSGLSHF
Kind of data set: Binding affinity to human EP1 receptor at 20 uM by radioligand binding assay.

The species entered for data set [13] is Homo sapiens. Description: Selectivity of human FP receptor over human EP3 receptor.

Active and inactive are the calls of the source. No cut-off for these calls is given here.

Prostaglandin F2-alpha receptor, sequence (P43088 whole entry): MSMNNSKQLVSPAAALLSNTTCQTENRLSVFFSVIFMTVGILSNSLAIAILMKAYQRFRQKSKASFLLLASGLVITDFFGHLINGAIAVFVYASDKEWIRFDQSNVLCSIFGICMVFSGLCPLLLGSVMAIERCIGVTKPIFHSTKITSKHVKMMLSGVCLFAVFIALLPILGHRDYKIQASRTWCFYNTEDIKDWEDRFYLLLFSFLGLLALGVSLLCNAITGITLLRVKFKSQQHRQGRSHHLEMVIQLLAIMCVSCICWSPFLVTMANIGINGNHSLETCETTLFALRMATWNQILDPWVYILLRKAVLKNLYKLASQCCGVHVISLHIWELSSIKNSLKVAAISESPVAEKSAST
Prostaglandin E2 receptor EP4 subtype, sequence (P35408 whole entry): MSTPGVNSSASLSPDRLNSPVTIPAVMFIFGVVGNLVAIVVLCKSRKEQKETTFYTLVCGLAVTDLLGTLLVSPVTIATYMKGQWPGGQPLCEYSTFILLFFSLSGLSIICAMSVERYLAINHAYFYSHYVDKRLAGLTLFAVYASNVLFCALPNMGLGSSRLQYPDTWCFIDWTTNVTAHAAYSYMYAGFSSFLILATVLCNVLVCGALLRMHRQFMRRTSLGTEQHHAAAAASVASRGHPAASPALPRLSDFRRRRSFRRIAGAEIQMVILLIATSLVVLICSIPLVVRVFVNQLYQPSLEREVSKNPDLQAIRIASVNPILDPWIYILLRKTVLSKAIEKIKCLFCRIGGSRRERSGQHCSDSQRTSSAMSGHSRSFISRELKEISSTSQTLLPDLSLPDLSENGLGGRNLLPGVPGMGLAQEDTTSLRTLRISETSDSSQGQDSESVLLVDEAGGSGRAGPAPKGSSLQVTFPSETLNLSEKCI
Prostaglandin E2 receptor EP2 subtype, sequence (P43116 whole entry): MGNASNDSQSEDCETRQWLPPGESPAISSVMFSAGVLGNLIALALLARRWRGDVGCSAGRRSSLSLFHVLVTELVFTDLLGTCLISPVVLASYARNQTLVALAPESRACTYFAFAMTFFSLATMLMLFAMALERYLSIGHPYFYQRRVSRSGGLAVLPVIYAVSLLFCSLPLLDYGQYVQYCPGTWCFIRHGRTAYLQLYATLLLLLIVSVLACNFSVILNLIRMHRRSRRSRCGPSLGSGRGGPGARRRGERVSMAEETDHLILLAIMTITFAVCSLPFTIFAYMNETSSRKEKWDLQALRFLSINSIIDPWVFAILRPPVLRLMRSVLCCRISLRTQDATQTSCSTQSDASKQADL

Consider `CC12CCCC(/C=C/C(=O)NS(=O)(=O)c3ccc(F)cc3)=C1N(Cc1ccc(Cl)cc1Cl)C(=O)C2` (stereo not drawn), for which the remaining at 0.5 h in [1] was found to be 64%; in data set [2], 70%. Besides, in data set [3], the IC50 (as a rule, the concentration that inhibits the measured activity by half) was 15.2 nM. In addition, the fold change (FC) in data set [4] was 21.2.

`CC12CCCC(/C=C/C(=O)NS(=O)(=O)c3ccc(F)c(F)c3)=C1N(Cc1cccc(Cl)c1Cl)C(=O)C2` (stereo not drawn): the IC50 in data set [3] came out at 3.4 nM; in [5] it was 3.5 nM. In data set [4], the fold change (FC) stood at 7.8.

Regarding `CC12CCCC(/C=C/C(=O)NS(=O)(=O)c3cc(F)cc(F)c3)=C1N(Cc1ccc(F)cc1)C(=O)C2` (stereo not drawn), the Selectivity ratio in the data set filed under Homo sapiens [6], in the data set listed under Homo sapiens [9], in the data set listed under Homo sapiens [11] and in the data set filed under Homo sapiens [13] was > 1000 each time. For the same molecule, the IC50 was 84.1 nM in data set [3] and 4200 nM in [8]. The outcome in data set [7], in data set [10] and in data set [12] was inactive. Further, the fold change (FC) in data set [4] was determined as 5.4.

Molecule `CC12CCCC(/C=C/C(=O)NS(=O)(=O)c3cc(F)cc(F)c3)=C1N(Cc1ccc(F)c(F)c1)C(=O)C2` (stereo not drawn) gave an IC50 in data set [3] of 9.2 nM. Also, the fold change (FC) in data set [4] amounted to 217.

Regarding `COc1cccc(CN2C(=O)CC3(C)CCCC(/C=C/C(=O)NS(=O)(=O)c4cc(F)cc(F)c4)=C23)c1` (stereo not drawn), the IC50 in data set [3] worked out at 5.6 nM. Further, the fold change (FC) in data set [4] was 62.4.

Take `CC12CCCC(/C=C/C(=O)NS(=O)(=O)c3cc(Cl)c(Cl)s3)=C1N(Cc1ccc(Cl)cc1Cl)C(=O)C2` (stereo not drawn): the remaining at 0.5 h in [1] is 60%; in [2] it was 58%. Besides, the IC50 in [3] amounted to 2.3 nM. Moreover, the fold change (FC) in [4] is 38.4.

With `CC12CCCC(/C=C/C(=O)NS(=O)(=O)c3ccc(Cl)s3)=C1N(Cc1ccc(Cl)cc1Cl)C(=O)C2` (stereo not drawn), the remaining at 0.5 h in [1] came out at 68%; in [2], 75%. This molecule also gave an IC50 in data set [3] of 13.4 nM. For the same molecule, in data set [4], the fold change (FC) stood at 6.9.

For `CC12CCCC(/C=C/C(=O)NS(=O)(=O)c3cc(Cl)cc(Cl)c3)=C1N(Cc1ccc(Cl)cc1Cl)C(=O)C2` (stereo not drawn), the remaining at 0.5 h in data set [1] amounted to 62%; in data set [2] it was 70%. In addition, the IC50 in data set [3] was 9.8 nM. In addition, the fold change (FC) in data set [4] was 61.2.

As to `COc1cccc(CN2C(=O)CC3(C)CCCC(/C=C/C(=O)NS(=O)(=O)c4cc(F)c(F)cc4F)=C23)c1` (stereo not drawn), the remaining at 0.5 h in data set [1] stood at 84%; in data set [2], 76%. The half-maximal inhibitory concentration (IC50) in data set [3] came to 5.6 nM. The fold change (FC) in data set [4] is 6.2.

As for `CC12CCCC(/C=C/C(=O)NS(=O)(=O)c3cc(Cl)c(Cl)s3)=C1N(Cc1cccc(Cl)c1Cl)C(=O)C2` (stereo not drawn), the results for the remaining at 0.5 h in [1] and in data set [2] were 69% and 80%, respectively. Besides, the IC50 was 4.4 nM in [3] and 1.7 nM in data set [5]. Besides, in [4], the fold change (FC) stood at 6.6.

As to `COc1cccc(CN2C(=O)CC3(C)CCCC(/C=C/C(=O)NS(=O)(=O)c4cc(Cl)c(Cl)s4)=C23)c1` (stereo not drawn), the values for the remaining at 0.5 h in [1] and in [2] were 64% and 62%, respectively. For the same molecule, the Selectivity ratio in the data set listed under Homo sapiens [6], in the data set filed under Homo sapiens [9], in the data set filed under Homo sapiens [11] and in the data set listed under Homo sapiens [13] was > 1000 in each case. Besides, the IC50 worked out at 6.4 nM in data set [3], 6100 nM in data set [8] and 5.8 nM in data set [5]. In addition, the result in data set [7], in data set [10] and in data set [12] was inactive. Further, the fold change (FC) in data set [4] came to 4.8.

As to `CC12CCCC(/C=C/C(=O)NS(=O)(=O)c3cccs3)=C1N(Cc1ccc(Cl)cc1Cl)C(=O)C2` (stereo not drawn), the values for the remaining at 0.5 h in data set [1] and in data set [2] were 79% and 78%, respectively. In data set [3], this molecule showed an IC50 of 57.2 nM. Also, in data set [4], the fold change (FC) was 25.2.

For `CC12CCCC(/C=C/C(=O)NS(=O)(=O)c3cc(Cl)c(Cl)s3)=C1N(Cc1cccc(Cl)c1)C(=O)C2` (stereo not drawn), the IC50 in [3] amounted to 2.2 nM. The fold change (FC) in data set [4] is 16.3.

In [3], `CC12CCCC(/C=C/C(=O)NS(=O)(=O)c3cc(F)cc(F)c3)=C1N(Cc1cccc(Cl)c1Cl)C(=O)C2` (stereo not drawn) displayed a half-inhibitory concentration (IC50) of 3.8 nM. Also, in [4], the fold change (FC) was determined as 33.7.

Turning to `C[C@]12CCC[C@@H](CCC(=O)NS(=O)(=O)c3cc(F)c(F)cc3F)[C@H]1N(Cc1ccc(F)c(F)c1)C(=O)C2`, the IC50 in data set [3] stood at 557 nM. For the same molecule, the fold change (FC) in [4] was determined as 25.7.

With `CC12CCCC(/C=C/C(=O)NS(=O)(=O)c3cc(Cl)cc(Cl)c3)=C1N(Cc1ccc(F)c(F)c1)C(=O)C2` (stereo not drawn), the remaining at 0.5 h in data set [1] worked out at 45%; in data set [2] it was 68%. In addition, the results for the IC50 in data set [3] and in data set [5] were 5.6 nM and 3.2 nM, respectively. For the same molecule, the fold change (FC) in data set [4] amounted to 26.8.

`COC(=O)C12CCCC(/C=C/C(=O)NS(=O)(=O)c3ccc(F)c(F)c3)=C1N(Cc1ccc(Cl)cc1Cl)C(=O)C2` (stereo not drawn) had an IC50 in [3] of 20.6 nM. Besides, the fold change (FC) in data set [4] was 22.

Take `CC12CCCC(CCC(=O)NS(=O)(=O)c3cc(F)c(F)cc3F)=C1N(Cc1ccc(F)c(F)c1)C(=O)C2` (stereo not drawn): in data set [3], the half-maximal inhibitory concentration (IC50) is 1.8 nM. Besides, in data set [4], the fold change (FC) stood at 33.2.

Regarding `CC12CCCC(/C=C/C(=O)NS(=O)(=O)c3ccc(F)c(F)c3)=C1N(Cc1ccc(Cl)cc1Cl)C(=O)C2` (stereo not drawn), the IC50 in data set [3] is 3.4 nM. For the same molecule, the fold change (FC) in data set [4] turned out to be 18.

`CC12CCCC(/C=C/C(=O)NS(=O)(=O)c3cc(Cl)c(Cl)s3)=C1N(Cc1cccc(F)c1)C(=O)C2` (stereo not drawn): the results for the remaining at 0.5 h in data set [1] and in data set [2] were 18% and 67%, respectively. In addition, the IC50 in [3] came out at 9.5 nM. The fold change (FC) in [4] was 8.2.

`COC(=O)C12CCCC(/C=C/C(=O)NS(=O)(=O)c3cc(Cl)c(Cl)s3)=C1N(Cc1ccc(F)c(F)c1)C(=O)C2` (stereo not drawn) returned an IC50 in data set [3] of 29.9 nM. In data set [4], the fold change (FC) was 308.

As for `CC12CCCC(/C=C/C(=O)NS(=O)(=O)c3ccc(F)c(F)c3)=C1N(Cc1ccc(F)cc1)C(=O)C2` (stereo not drawn), the IC50 in [3] is 2.5 nM. Also, in data set [4], the fold change (FC) amounted to 15.9.

On to `CC12CCCC(/C=C/C(=O)NS(=O)(=O)c3cc(Cl)c(Cl)s3)=C1N(Cc1ccc(F)c(F)c1)C(=O)C2` (stereo not drawn), for which the figures for the remaining at 0.5 h in data set [1] and in data set [2] were 22% and 80%, respectively. For the same molecule, the IC50 turned out to be 3.5 nM in data set [3] and 5.2 nM in [5]. Further, the fold change (FC) in [4] came out at 17.7.

Turning to `CC12CCCC(/C=C/C(=O)NS(=O)(=O)c3cc(Cl)c(Cl)s3)=C1N(Cc1ccc(F)cc1)C(=O)C2` (stereo not drawn), the remaining at 0.5 h turned out to be 50% in [1] and 74% in data set [2]. In addition, the Selectivity ratio in the data set listed under Homo sapiens [6], in the data set listed under Homo sapiens [9], in the data set listed under Homo sapiens [11] and in the data set listed under Homo sapiens [13] was > 1000 each time. For the same molecule, the half-maximal inhibitory concentration (IC50) in data set [3] turned out to be 3.8 nM; in data set [8], 27400 nM. The result in [7], in data set [10] and in [12] was inactive. For the same molecule, the fold change (FC) in [4] was 3.

On to `COC(=O)C12CCCC(/C=C/C(=O)NS(=O)(=O)c3cc(F)c(F)cc3F)=C1N(Cc1ccc(Cl)cc1Cl)C(=O)C2` (stereo not drawn), for which the IC50 in data set [3] was determined as 11.2 nM. Moreover, the fold change (FC) in data set [4] is 47.1.
